Screening results deposited in PubChem BioAssay by Johns Hopkins Ion Channel Center.
RGS4 act = RGS4 potentiators or activators, primary screen, cell-based, HEK293 M3R inducible RGS4, calcium flux | carbachol calcium flux Fluo4; stronger effect = lower value | B-score at 10 µM | actives 0.92% (n = 310,000) | AID 463111, 2010;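 active = B-score of the integrated calcium signal more than 4 SD below the library mean, with starting fluorescence not abnormally high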;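 also: negative B-score means reduced calcium response which marks RGS4 activation or potentiation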
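Reagent: ECmax carbachol challenge; Test system: M3R-expressing HEK293 line, RGS4 induced by doxycycline; Schedule: overnight RGS4 induction, 30 min dye load 37 °C, 20 min compound RT; Detection: calcium dye Fluo4 fluorescence; Read-out: Agonist-evoked peak-minus-minimum fluorescence over baseline, integrated ratio, B score.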
MrgX1 allo act = positive allosteric modulators of MrgX1, primary screen, HEK293 cells, Fluo-4 calcium flux; Mas-related G-protein coupled receptor member X1 (Homo sapiens), Q96LB2; FDSS; stronger effect = higher value; B-score at 10 µM; actives 0.63% (n = 310,000); AID 588675, 2011;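 active = plate-corrected calcium response at least 3 library SD above typical, normal starting fluorescence, not activating the receptor alone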;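 also: compound read alongside a low EC10 to EC30 dose of BAM8-22 agonist; peak minus trough fluorescence over baseline measured at the second addition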
Target sequence (Q96LB2 whole entry, looked up): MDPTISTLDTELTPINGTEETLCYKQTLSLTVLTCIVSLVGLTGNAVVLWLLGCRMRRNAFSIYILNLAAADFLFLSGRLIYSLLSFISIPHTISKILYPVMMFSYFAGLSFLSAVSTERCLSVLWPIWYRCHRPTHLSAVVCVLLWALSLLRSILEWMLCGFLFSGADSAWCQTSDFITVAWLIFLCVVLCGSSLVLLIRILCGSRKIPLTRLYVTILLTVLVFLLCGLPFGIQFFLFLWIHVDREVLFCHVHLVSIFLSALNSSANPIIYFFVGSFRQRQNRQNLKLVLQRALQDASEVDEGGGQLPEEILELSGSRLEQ
RGS4 inh = RGS4 inhibitors, primary screen, cell-based, HEK293 M3R inducible RGS4, calcium flux | Regulator of G-protein signaling 4 (Homo sapiens), P49798 | Fluo-4 calcium flux; stronger effect = higher value; triggered by carbachol at its EC20 | B-score at 10 µM | actives 0.45% (n = 310,000) | AID 463165, 2010;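 active = B-score, a plate-corrected calcium signal, over three deviations above library mean, with baseline fluorescence within five deviations of library mean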;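 also: RGS4 expression induced by doxycycline in cells with stable M3 receptor; B-score is computed from the integrated fluorescence ratio over baseline after carbachol; higher B-score means a larger calcium signal and so more RGS4 inhibition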
MrgX1 antagonist = antagonists of human MrgX1 receptor, primary screen, HEK293 cells, Fluo-4 calcium flux; Mas-related G-protein coupled receptor member X1 (Homo sapiens), Q96LB2; BAM8-22 antagonism; stronger effect = lower value; AID 588676, 2011; actives 1.3% (n = 310,000); B-score at 10 µM;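 active = calcium-response B-score plate-corrected more than 3 library SD below zero, starting fluorescence within 5 deviations, no agonist response on first addition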;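 also: peak minus trough fluorescence over baseline after final BAM8-22 challenge near maximal dose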
MrgX1 ag = agonists of human MrgX1 receptor, primary screen, HEK293 cells, Fluo-4 calcium flux. actives 0.44% (n = 310,000). Fluo-4 calcium fluorescence, agonist mode; stronger effect = higher value. AID 588627, 2011. Mas-related G-protein coupled receptor member X1 (Homo sapiens), Q96LB2. B-score at 10 µM;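 active = calcium response B-score plate-corrected fluorescence ratio at least 3 library SD, with starting fluorescence B-score inside 5 SD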
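Assay system: MrgX1-expressing HEK293 cells / Amount: fifteen thousand cells per well / Doses: test compound in the initial addition of three / Timing: cells plated overnight, dye loaded 0.5 h 37 °C, 0.5 h room temperature / Technique: kinetic calcium dye fluorescence, Fluo-4 NW / Control set: positive and negative controls per plate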
Starred values were filed as active, the others as inactive. Shown are actives, neighbours in structure and some others; about 3.5% of the full set was active somewhere.

`Cc1ccc(-c2cc(C(=O)Nc3ccccc3C)c3ccccc3n2)o1` gave RGS4 act inactive, MrgX1 allo act inactive, RGS4 inh inactive, MrgX1 antagonist -4.77* and MrgX1 ag inactive.
Screening Cc1c(CCOC(=O)c2ccccc2)sc[n+]1CC(=O)c1ccc(Br)cc1 returned RGS4 act -7.86*, MrgX1 allo act inactive, RGS4 inh inactive, MrgX1 antagonist inactive and MrgX1 ag inactive.
`CCOC(=O)C1=C(COC(=O)CNC(=O)c2cc(OC)c(OC)c(OC)c2)NC(=O)NC1C` (configuration not stated) gave RGS4 act inactive, MrgX1 allo act inactive, RGS4 inh inactive, MrgX1 antagonist inactive and MrgX1 ag inactive.
Screening CCOC1Cc2ccccc2N(C(N)=O)c2ccccc21 (configuration not stated) returned RGS4 act inactive, MrgX1 allo act inactive, RGS4 inh inactive, MrgX1 antagonist inactive and MrgX1 ag inactive.
Screening COc1ccc(Br)cc1S(=O)(=O)NCc1ccccc1 returned RGS4 act inactive, MrgX1 allo act inactive, RGS4 inh inactive, MrgX1 antagonist -4.93* and MrgX1 ag inactive.
O=C(c1cc(-c2ccc(Cl)c(Cl)c2)on1)N1CCOCC1 was read as RGS4 act inactive, MrgX1 allo act inactive, RGS4 inh inactive, MrgX1 antagonist inactive and MrgX1 ag inactive.
For CCOc1ccc(NC(=O)C(NC(=O)C2CCC(C)CC2)C(C)C)cc1 (configuration not stated) the results were RGS4 act -6.97*, MrgX1 allo act inactive, RGS4 inh inactive, MrgX1 antagonist inactive and MrgX1 ag inactive.
Screening Cc1ccc2nc(SC(C)C(=O)N3CCCCC3)[nH]c2c1 (configuration not stated) returned RGS4 act inactive, MrgX1 allo act inactive, RGS4 inh inactive, MrgX1 antagonist inactive and MrgX1 ag inactive.
CCCCn1c(=O)nc2n(-c3ccccc3)c3ccccc3cc-2c1=O was read as RGS4 act -9.73*, MrgX1 allo act inactive, RGS4 inh inactive, MrgX1 antagonist inactive and MrgX1 ag inactive.
Screening CCN(CC)CCOC(=O)c1ccc(NC(=O)CCCN2C(=O)/C(=C/c3cccs3)SC2=S)cc1 returned RGS4 act -8.34*, MrgX1 allo act inactive, RGS4 inh inactive, MrgX1 antagonist inactive and MrgX1 ag inactive.
COc1ccc(CNc2ccc(C)cc2)cc1Br was read as RGS4 act inactive, MrgX1 allo act inactive, RGS4 inh inactive, MrgX1 antagonist inactive and MrgX1 ag inactive.
Screening O=C(COC(=O)C12CC3CC(CC(C3)C1)C2)Nc1ccc([N+](=O)[O-])cc1Cl returned RGS4 act inactive, MrgX1 allo act inactive, RGS4 inh inactive, MrgX1 antagonist -6.64* and MrgX1 ag inactive.
Screening CCN1CCN(C(c2ccccc2)c2nnnn2Cc2ccc(OC)cc2)CC1 (configuration not stated) returned RGS4 act inactive, MrgX1 allo act inactive, RGS4 inh inactive, MrgX1 antagonist inactive and MrgX1 ag inactive.
Screening COc1ccccc1/C=C(\C#N)C(=O)c1cccn1C returned RGS4 act inactive, MrgX1 allo act inactive, RGS4 inh inactive, MrgX1 antagonist inactive and MrgX1 ag 32.4*.
Screening CCOC(=O)C1CCCN(C(c2ccccn2)c2c(C)[nH]c3ccccc23)C1 (configuration not stated) returned RGS4 act -8.36*, MrgX1 allo act inactive, RGS4 inh inactive, MrgX1 antagonist inactive and MrgX1 ag inactive.
Screening COc1ccc(C(=O)N/N=C(\C)c2cccc(NC(=O)c3ccc(F)cc3)c2)c(OC)c1 returned RGS4 act inactive, MrgX1 allo act inactive, RGS4 inh inactive, MrgX1 antagonist inactive and MrgX1 ag inactive.
For CCCNC(=O)C(Sc1ccccc1)c1ccccc1 (configuration not stated) the results were RGS4 act inactive, MrgX1 allo act inactive, RGS4 inh inactive, MrgX1 antagonist inactive and MrgX1 ag inactive.
